Experimental data taken from PubChem BioAssay AID588416 (The Scripps Research Institute Molecular Screening Center, 2011).
Active and inactive are the calls of the source.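 The calls were made as follows: active = IC50 at or below 1000 nM; inactive = IC50 above 1000 nM.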

Target: Protein-arginine deiminase type-4 (Homo sapiens) (UniProt Q9UM07)
Experiment: PAD4 enzyme inhibition, citrulline production – biochemical, colorimetric substrate assay, assay provider data, 0-50 µM, late-stage follow-up (AID 588416)
Conditions: recombinant PAD4, BAEE substrate, citrulline colorimetric absorbance
Summary of the method: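 System: recombinant PAD4 / Reagent: 10 mM BAEE substrate / Compound: 7-point series, top 50 µM / Times: 15 min compound preincubation, then 15 min substrate reaction, 37 °C / Measured by: colorimetric citrulline absorbance at 540 nm, diacetyl monoxime–thiosemicarbazide development / Read-out: IC50 from curve fit, citrulline quantified via citrulline standard curve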

Sequence of Protein-arginine deiminase type-4 (Homo sapiens) (Q9UM07 whole entry, looked up): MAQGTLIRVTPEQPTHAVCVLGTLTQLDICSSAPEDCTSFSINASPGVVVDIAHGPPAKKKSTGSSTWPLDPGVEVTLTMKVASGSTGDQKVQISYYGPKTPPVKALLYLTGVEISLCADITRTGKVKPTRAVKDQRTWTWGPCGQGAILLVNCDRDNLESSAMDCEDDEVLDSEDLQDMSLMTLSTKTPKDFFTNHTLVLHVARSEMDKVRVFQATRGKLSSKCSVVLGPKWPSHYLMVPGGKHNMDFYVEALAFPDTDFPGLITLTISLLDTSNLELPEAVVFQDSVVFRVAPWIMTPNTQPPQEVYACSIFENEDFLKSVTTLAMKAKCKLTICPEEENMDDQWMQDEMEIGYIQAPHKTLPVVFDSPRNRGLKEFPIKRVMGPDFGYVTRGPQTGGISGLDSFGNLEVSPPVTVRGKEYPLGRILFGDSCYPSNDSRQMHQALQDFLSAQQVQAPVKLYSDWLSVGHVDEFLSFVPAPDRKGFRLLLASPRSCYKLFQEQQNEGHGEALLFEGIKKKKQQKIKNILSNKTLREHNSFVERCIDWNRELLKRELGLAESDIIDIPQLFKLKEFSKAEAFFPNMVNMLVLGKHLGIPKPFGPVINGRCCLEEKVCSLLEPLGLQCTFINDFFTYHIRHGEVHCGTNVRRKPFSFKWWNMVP

IC50: inactive
SMILES: O=C1C=C(Br)C(=O)c2ncccc21
